Assay results reported in ChEMBL document CHEMBL2331484, “Synthesis and biological evaluation of scopoletin derivatives” (Bioorg Med Chem, 2013).
One block for each compound: values may come before it. Calls of active or inactive are those of the source. The calls are words filed in the database; no cut-off is given here.

Key:
[1] = test system: HUVEC; test: Antiproliferative activity against HUVEC assessed as growth inhibition rate at 100 uM after 24 hrs by MTT assay; assay type: functional; details: Homo sapiens, read-out: GI
Outline: (§1)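 HUVECs (passages 3–5, primary cord isolates) seeded at 1 × 10⁴ cells/well. Medium replaced with M199 containing 1% FBS plus compound. Viability read by MTT after 24 h. Percent inhibition was calculated from A570 minus A630 of treated versus control wells, and IC50 determined. Triplicate experiments, means ± SEM.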

[2] = test system: HUVEC; test: Antiproliferative activity against HUVEC assessed as growth inhibition rate at 10 uM after 24 hrs by MTT assay; assay type: functional; details: Homo sapiens, read-out: GI; outline: as §1
[3] = test system: HUVEC; test: Effect on total p38 MAPK level in VEGF-stimulated HUVEC pretreated at 10 to 50 umol/L for 30 mins before VEGF addition by Western blot analysis; assay type: functional, cell-based; details: Homo sapiens
[4] = test system: HUVEC; test: Effect on total src level in VEGF-stimulated HUVEC pretreated at 10 to 50 umol/L for 30 mins before VEGF addition by Western blot analysis; assay type: functional, cell-based; details: Homo sapiens
[5] = test system: HUVEC; test: Effect on total ERK1/2 level in VEGF-stimulated HUVEC pretreated at 10 to 50 umol/L for 30 mins before VEGF addition by Western blot analysis; assay type: functional, cell-based; details: Homo sapiens
[6] = test system: HUVEC; test: Effect on total akt level in VEGF-stimulated HUVEC pretreated at 10 to 50 umol/L for 30 mins before VEGF addition by Western blot analysis; assay type: functional, cell-based; details: Homo sapiens
[7] = target: MAP kinase p38 (Homo sapiens) (UniProt O15264+Q15759+Q16539+P53778); test: Inhibition of VEGF receptor signaling in VEGF-stimulated HUVEC assessed a effect on p38 MAPK phosphorylation pretreated at 10 to 50 umol/L for 30 mins before VEGF addition by Western blot analysis; assay type: protein assay
[8] = Inhibition of VEGF receptor signaling in VEGF-stimulated HUVEC assessed a effect on src phosphorylation pretreated at 10 to 50 umol/L for 30 mins before VEGF addition by Western blot analysis; assay type: cell-based; details: Homo sapiens
[9] = Inhibition of VEGF receptor signaling in HUVEC assessed a inhibition of VEGF-induced Akt phosphorylation pretreated at 10 to 50 umol/L for 30 mins before VEGF addition by Western blot analysis; assay type: cell-based; details: Homo sapiens
[10] = test system: PANC-1; test: Inhibition of MMP-2 protein expression in human PANC1 cells at 10 to 50 umol/L after 24 hrs by SDS-PAGE analysis; assay type: functional, cell-based
Outline: (§2)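 Gelatin zymography of culture medium from equal numbers of PANC-1 cells exposed to compound for 24 h. Samples run non-reduced and unboiled on 10% polyacrylamide with 1 mg/mL gelatin. Gel washed in 2.5% Triton X-100 buffer, digested 14 h at 37 °C in Tris–HCl/CaCl2/ZnCl2 buffer pH 7.6, then Coomassie-stained. Clear bands imaged.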

[11] = Inhibition of VEGF receptor signaling in HUVEC assessed a inhibition of VEGF-induced ERK1/2 phosphorylation pretreated at 10 to 50 umol/L for 30 mins before VEGF addition by Western blot analysis; assay type: cell-based; details: Homo sapiens
[12] = test system: PANC-1; test: Inhibition of MMP-9 protein expression in human PANC1 cells at 10 to 50 umol/L after 24 hrs by SDS-PAGE analysis; assay type: functional, cell-based; outline: as §2
[13] = species: Gallus gallus; test: Antiangiogenic activity in chicken embryo chorioallantoic membrane model assessed as inhibition of new blood vessel formation at 10 nmol/egg after 48 hrs by microscopy; assay type: functional, tissue-based
Outline: (§3)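 Fertilized chicken eggs incubated seven days at 37.5 °C, ~55% humidity, and the air sac membrane was detached. Sterile 5 × 5 mm filter paper soaked with DMSO or compound (5 and 10 nmol/egg) was air-dried and placed on the CAM. Eggs were sealed and reincubated. Fat emulsion (20%) was injected into the CAM and vessels photographed. Three independent experiments.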

[14] = species: Gallus gallus; test: Antiangiogenic activity in chicken embryo chorioallantoic membrane model assessed as inhibition of new blood vessel formation at 5 nmol/egg after 48 hrs by microscopy; assay type: functional, tissue-based; outline: as §3
[15] = test system: HUVEC; test: Antiangiogenic activity against HUVEC assessed as inhibition of VEGF-induced branching and network formation at 25 umol/L after 5 hrs by microscopy; assay type: functional, cell-based; details: Homo sapiens
Outline: (§4)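 Matrigel-coated wells gelled 37 °C 30 min. DMSO or compound (final 25 µmol/L) added for 30 min before plating. After 5 h, enclosed complete tubes counted in five random fields by microscopy. Triplicate experiments, means ± SEM.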

[16] = test system: HUVEC; test: Antiangiogenic activity against HUVEC assessed as inhibition of VEGF-induced tube formation at 25 umol/L after 5 hrs by microscopy; assay type: functional, cell-based; details: Homo sapiens; outline: as §4
[17] = test system: HuT78; test: Cytotoxicity against human HUT78 cells after 24 hrs by MTT assay; assay type: functional, cell-based; details: HuT78, 24 h
[18] = test system: K562; test: Cytotoxicity against human K562 cells after 24 hrs by MTT assay; assay type: functional, cell-based; details: K562, 24 h
[19] = test system: HL-60; test: Cytotoxicity against human HL60 cells after 24 hrs by MTT assay; assay type: functional, cell-based; details: HL-60, 24 h
[20] = Cytotoxicity against human SHG44 cells after 24 hrs by MTT assay; assay type: functional, cell-based; details: SHG-44, 24 h
[21] = test system: A-431; test: Cytotoxicity against human A431 cells after 24 hrs by MTT assay; assay type: functional, cell-based; details: A-431, 24 h
[22] = test system: A549; test: Cytotoxicity against human A549 cells after 24 hrs by MTT assay; assay type: functional, cell-based; details: A549, 24 h
[23] = test system: MKN-45; test: Cytotoxicity against human MKN45 cells after 24 hrs by MTT assay; assay type: functional, cell-based; details: MKN-45, 24 h
[24] = test system: HCT-116; test: Cytotoxicity against human HCT116 cells after 24 hrs by MTT assay; assay type: functional, cell-based; details: HCT-116, 24 h
[25] = test system: HepG2; test: Cytotoxicity against human HepG2 cells after 24 hrs by MTT assay; assay type: functional, cell-based; details: HepG2, 24 h
[26] = test system: MDA-MB-231; test: Cytotoxicity against human MDA-MB-231 cells after 24 hrs by MTT assay; assay type: functional, cell-based; details: MDA-MB-231, 24 h
[27] = test system: MDA-MB-435; test: Cytotoxicity against human MDA-MB-435 cells after 24 hrs by MTT assay; assay type: functional, cell-based; details: MDA-MB-435, 24 h
[28] = test system: BXPC-3; test: Cytotoxicity against human BxPC3 cells after 24 hrs by MTT assay; assay type: functional, cell-based; details: BXPC-3, 24 h
[29] = test system: PANC-1; test: Cytotoxicity against human PANC1 cells after 24 hrs by MTT assay; assay type: functional, cell-based; details: PANC-1, 24 h
[30] = test system: PBMC; test: Cytotoxicity against human PBMC after 24 hrs by MTT assay; assay type: cell-based
[31] = test system: HUVEC; test: Antiproliferative activity against HUVEC assessed as growth inhibition rate after 24 hrs by MTT assay; assay type: functional, cell-based; details: Homo sapiens; outline: as §1
[32] = test system: HUVEC; test: Antiangiogenic activity against HUVEC assessed as inhibition of VEGF-induced migration at 25 umol/L after 20 hrs by microscopy; details: Homo sapiens
[33] = test system: HUVEC; test: Antiangiogenic activity against HUVEC assessed as inhibition of VEGF-induced cell migration at 25 umol/L after 20 hrs by Boyden chamber assay; assay type: functional, cell-based; details: Homo sapiens
Outline: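 Boyden chamber, 8.0 µm membrane. HUVECs at 80% confluence serum-starved 12 h in basal medium and suspended at 1 × 10⁶ cells/mL. Pre-treated 30 min at room temperature with DMSO or compound (final 25 µmol/L). After 20 h cells fixed, stained, and counted in five random fields. Triplicate experiments.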

SMILES: COc1cc2ccc(=O)oc2cc1OCC(O)CN1CCCC1 (stereo not drawn)
inhibition of growth at 100 µM [1]: 0.3%
inhibition of growth at 10 µM [2]: 0.5%

SMILES: COc1cc2ccc(=O)oc2cc1OCCN1CCCC1
inhibition of growth at 100 µM [1]: 7.9%
inhibition of growth at 10 µM [2]: 1.9%

inhibition [7]: inactive
SMILES: COc1cc2ccc(=O)oc2cc1OCC(O)CN1CCCCC1 (stereo not drawn)
Activity [3]: inactive
Activity [4]: inactive
Activity [5]: inactive
Activity [6]: inactive
inhibition [8]: inactive
inhibition [9]: Active
inhibition [10]: Active
inhibition [11]: Active
inhibition [12]: Active
inhibition [13]: Active
inhibition [14]: Active
inhibition [15]: Active
inhibition [16]: Active
IC50 [17]: 46.6 µM
IC50 [18]: 43.7 µM
IC50 [19]: 30.2 µM
IC50 [20]: 42.8 µM
IC50 [21]: 93.9 µM
IC50 [22]: 42.7 µM
IC50 [23]: 78.9 µM
IC50 [24]: 26.1 µM
IC50 [25]: 83.9 µM
IC50 [26]: 51.6 µM
IC50 [27]: 63 µM
IC50 [28]: 35 µM
IC50 [29]: > 100 µM
IC50 [30]: > 100 µM
IC50 [31]: 24.2 µM
inhibition of growth at 100 µM [1]: 80.7%
inhibition of growth at 10 µM [2]: 31.4%
inhibition [32]: Active

SMILES: COc1cc2ccc(=O)oc2cc1OCC(O)CN1CCOCC1 (stereo not drawn)
inhibition of growth at 100 µM [1]: 0.1%
inhibition of growth at 10 µM [2]: 0.4%

SMILES: COc1cc2ccc(=O)oc2cc1OCC1CO1 (stereo not drawn)
IC50 [31]: 5.3 µM
inhibition of growth at 100 µM [1]: 95.5%
inhibition of growth at 10 µM [2]: 62.2%

SMILES: COc1cc2ccc(=O)oc2cc1O [SCOPOLETIN]
inhibition [10]: Active
inhibition [12]: Active
inhibition [15]: inactive
inhibition [16]: inactive
inhibition [33]: inactive
IC50 [17]: > 100 µM
IC50 [18]: > 100 µM
IC50 [19]: > 100 µM
IC50 [20]: > 100 µM
IC50 [21]: > 100 µM
IC50 [22]: > 100 µM
IC50 [23]: > 100 µM
IC50 [24]: > 100 µM
IC50 [25]: > 100 µM
IC50 [26]: > 100 µM
IC50 [27]: > 100 µM
IC50 [28]: > 100 µM
IC50 [29]: > 100 µM
IC50 [30]: > 100 µM
inhibition of growth at 100 µM [1]: 2.1%
inhibition of growth at 10 µM [2]: 0%
inhibition [32]: inactive

inhibition [7]: inactive
SMILES: COc1cc2ccc(=O)oc2cc1OCC(=O)c1ccc(Cl)cc1
Activity [3]: inactive
Activity [4]: inactive
Activity [5]: inactive
Activity [6]: inactive
inhibition [8]: inactive
inhibition [9]: Active
inhibition [10]: Active
inhibition [11]: inactive
inhibition [12]: Active
inhibition [13]: Active
inhibition [14]: Active
inhibition [15]: Active
inhibition [16]: Active
inhibition [33]: Active
IC50 [17]: 62.1 µM
IC50 [18]: 52.5 µM
IC50 [19]: 65.7 µM
IC50 [20]: > 100 µM
IC50 [21]: > 100 µM
IC50 [22]: > 100 µM
IC50 [23]: 99.2 µM
IC50 [24]: 59.5 µM
IC50 [25]: 56.3 µM
IC50 [26]: > 100 µM
IC50 [27]: 92.4 µM
IC50 [28]: > 100 µM
IC50 [29]: 19.8 µM
IC50 [30]: > 100 µM
IC50 [31]: 10 µM
inhibition of growth at 100 µM [1]: 83.8%
inhibition of growth at 10 µM [2]: 62.6%
inhibition [32]: Active

SMILES: COc1cc2ccc(=O)oc2cc1OCCNC(C)C
inhibition of growth at 100 µM [1]: 0.1%
inhibition of growth at 10 µM [2]: 0.1%

SMILES: COc1cc2ccc(=O)oc2cc1OCC(=O)c1ccc([N+](=O)[O-])cc1
inhibition of growth at 100 µM [1]: 27.2%
inhibition of growth at 10 µM [2]: 4.1%

SMILES: CCN(CC)CCOc1cc2oc(=O)ccc2cc1OC
inhibition of growth at 100 µM [1]: 3.1%
inhibition of growth at 10 µM [2]: 0.1%

SMILES: COc1cc2ccc(=O)oc2cc1OCC(=O)c1ccc(Cl)c(Cl)c1
inhibition of growth at 100 µM [1]: 42.8%
inhibition of growth at 10 µM [2]: 0%

SMILES: COc1cc2ccc(=O)oc2cc1OCCCl
inhibition of growth at 100 µM [1]: 3.3%
inhibition of growth at 10 µM [2]: 0.3%

SMILES: COc1cc2ccc(=O)oc2cc1OCCN1CCOCC1
inhibition of growth at 100 µM [1]: 1.9%
inhibition of growth at 10 µM [2]: 0%
